{"source": "paper PMC9272679", "about": "(Computers in Biology and Medicine, 2022)", "key": {"HOP-62": {"tested_on": "HOP-62", "experiment": "In vitro antiproliferative assay", "format": "cell-based, human", "conditions": "for mean optical densities: 48 h, SRB, 515 nm", "how_it_was_run": "(§1)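 NCI-sourced cells grown in DMEM with 10% FBS, penicillin 25 U/mL and streptomycin 25 U/mL (37 °C, 5% CO2, 95% humidity). 5000–40,000 viable cells/well attached 24 h, then fresh medium with test compound at 0, 0.1, 1.0, 10 or 100 μM for 48 h. TCA-fixed (10%, 1 h RT), 0.4% SRB stain 60 min, acetic acid wash, Tris-solubilised dye read at 515 nm. GI50 and TGI calculated; triplicates, mean ± SD.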"}, "MCF7": {"tested_on": "MCF7", "experiment": "In vitro antiproliferative assay", "format": "cell-based, human", "conditions": "for mean optical densities: 48 h, SRB, 515 nm", "how_it_was_run": "as §1"}, "NCI–H522": {"tested_on": "NCI–H522", "experiment": "In vitro antiproliferative assay", "format": "cell-based, human", "conditions": "for mean optical densities: 48 h, SRB, 515 nm", "how_it_was_run": "as §1"}, "K-562": {"tested_on": "K-562", "experiment": "In vitro antiproliferative assay", "format": "cell-based, human", "conditions": "for mean optical densities: 48 h, SRB, 515 nm", "how_it_was_run": "as §1"}, "A549/ATCC": {"tested_on": "A549/ATCC", "experiment": "In vitro antiproliferative assay", "format": "cell-based, human", "conditions": "for mean optical densities: A549/ATCC, 48 h, SRB, 515 nm", "how_it_was_run": "as §1"}, "[1]": {"experiment": "In vivo pharmacokinetics in rats", "set-up": "species or system Male albino Wistar rats", "conditions": "male, Wistar, rat, plasma, po, 5 mg/kg", "how_it_was_run": "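Rats were given test compound at 5 mg/kg BW orally. Blood was drawn hourly over 24 h (24 samples) into Na2EDTA tubes, and plasma was quantified by UPLC. Cmax, Tmax and AUC0-t were taken from the plasma concentration-time curve. K came from the terminal log-linear slope, and AUC0→∞ was calculated as AUC0-t + Clast/K.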"}, "NCI–H226": {"tested_on": "NCI–H226", "experiment": "In vitro antiproliferative assay", "format": "cell-based, human", "conditions": "for mean optical densities: 48 h, SRB, 515 nm", "how_it_was_run": "as §1"}, "A549": {"tested_on": "A549", "experiment": "In vitro antiproliferative assay", "format": "cell-based, human", "conditions": "for mean optical densities: 48 h, SRB, 515 nm", "how_it_was_run": "as §1"}, "NCI–H322 M": {"tested_on": "NCI–H322 M", "experiment": "In vitro antiproliferative assay", "format": "cell-based, human", "conditions": "48 h; for mean optical densities: NCI–H322 M, SRB, 515 nm", "how_it_was_run": "as §1"}, "[2]": {"tested_on": "five cell lines originating from human lungs", "experiment": "In vitro antiproliferative assay", "format": "cell-based", "conditions": "read-out: IC50 range", "how_it_was_run": "as §1"}}, "note": "Marks after values point to notes of the source that are not given here.", "data": [{"smiles": "CCNc1nc2ccccc2c2c(=O)c3cc(Cl)ccc3sc12", "note": "[RXn-02, 10-chloro-6-(ethylamino)-12H-thiochromeno[2,3-c] quinolin-12-one]", "values": [{"measurement": "mean optical densities", "setting": "HOP-62; HOP-62, RXn-02 0.1 μM", "result": 1.859}, {"measurement": "mean optical densities", "setting": "HOP-62; HOP-62, RXn-02 1.0 μM", "result": 1.761}, {"measurement": "mean optical densities", "setting": "HOP-62; HOP-62, RXn-02 10 μM", "result": "1.463*"}, {"measurement": "mean optical densities", "setting": "HOP-62; HOP-62, RXn-02 100 μM", "result": "0.319***"}, {"measurement": "IC50", "setting": "HOP-62; Homo sapiens, HOP-62, 48 h", "result": 13.3, "unit": "µM"}, {"measurement": "IC50", "setting": "MCF7; Homo sapiens, MCF7, 48 h", "result": 0.047, "unit": "µM"}, {"measurement": "mean optical densities", "setting": "MCF7; MCF7, RXn-02 0.1 μM", "result": 1.083}, {"measurement": "mean optical densities", "setting": "MCF7; MCF7, RXn-02 1.0 μM", "result": 0.873}, {"measurement": "mean optical densities", "setting": "MCF7; MCF7, RXn-02 10 μM", "result": "0.735***"}, {"measurement": "mean optical densities", "setting": "MCF7; MCF7, RXn-02 100 μM", "result": "0.699***"}, {"measurement": "IC50", "setting": "NCI–H522; Homo sapiens, NCI-H522, 48 h", "result": 24.8, "unit": "µM"}, {"measurement": "mean optical densities", "setting": "NCI–H522; NCI–H522, RXn-02 0.1 μM", "result": 2.405}, {"measurement": "mean optical densities", "setting": "NCI–H522; NCI–H522, RXn-02 1.0 μM", "result": 2.362}, {"measurement": "mean optical densities", "setting": "NCI–H522; NCI–H522, RXn-02 10 μM", "result": "2.110*"}, {"measurement": "mean optical densities", "setting": "NCI–H522; NCI–H522, RXn-02 100 μM", "result": "1.395**"}, {"measurement": "IC50", "setting": "K-562; Homo sapiens, K562, 48 h", "result": 100, "unit": "µM"}, {"measurement": "mean optical densities", "setting": "K-562; K-562, RXn-02 0.1 μM", "result": 1.771}, {"measurement": "mean optical densities", "setting": "K-562; K-562, RXn-02 1.0 μM", "result": 1.668}, {"measurement": "mean optical densities", "setting": "K-562; K-562, RXn-02 10 μM", "result": 1.242}, {"measurement": "mean optical densities", "setting": "K-562; K-562, RXn-02 100 μM", "result": "1.056*"}, {"measurement": "mean optical densities", "setting": "A549/ATCC; RXn-02 0.1 μM", "result": 1.997}, {"measurement": "mean optical densities", "setting": "A549/ATCC; RXn-02 1.0 μM", "result": 1.883}, {"measurement": "mean optical densities", "setting": "A549/ATCC; RXn-02 10 μM", "result": "1.602**"}, {"measurement": "mean optical densities", "setting": "A549/ATCC; RXn-02 100 μM", "result": "1.129**"}, {"measurement": "IC50", "setting": "A549/ATCC; Homo sapiens, A549, 48 h", "result": 48.1, "unit": "µM"}, {"measurement": "AUC(0-t)", "setting": "[1]", "result": 18900, "unit": "ng·h/mL"}, {"measurement": "Cmax", "setting": "[1]", "result": 1760, "unit": "ng/mL"}, {"measurement": "IC50", "setting": "NCI–H226; Homo sapiens, NCI-H226, 48 h", "result": 33.2, "unit": "µM"}, {"measurement": "mean optical densities", "setting": "NCI–H226; NCI–H226, RXn-02 0.1 μM", "result": 2.389}, {"measurement": "mean optical densities", "setting": "NCI–H226; NCI–H226, RXn-02 1.0 μM", "result": 2.367}, {"measurement": "mean optical densities", "setting": "NCI–H226; NCI–H226, RXn-02 10 μM", "result": "2.142*"}, {"measurement": "mean optical densities", "setting": "NCI–H226; NCI–H226, RXn-02 100 μM", "result": "1.704**"}, {"measurement": "mean optical densities", "setting": "A549; A549, RXn-02 0.1 μM", "result": 1.997}, {"measurement": "mean optical densities", "setting": "A549; A549, RXn-02 1.0 μM", "result": 1.883}, {"measurement": "mean optical densities", "setting": "A549; A549, RXn-02 10 μM", "result": "1.602**"}, {"measurement": "mean optical densities", "setting": "A549; A549, RXn-02 100 μM", "result": "1.129**"}, {"measurement": "IC50", "setting": "A549; Homo sapiens, A549, 48 h", "result": 48.1, "unit": "µM"}, {"measurement": "IC50", "setting": "NCI–H322 M; Homo sapiens, NCI-H322M", "result": 69.5, "unit": "µM"}, {"measurement": "mean optical densities", "setting": "NCI–H322 M; RXn-02 0.1 μM", "result": 1.491}, {"measurement": "mean optical densities", "setting": "NCI–H322 M; RXn-02 1.0 μM", "result": 1.386}, {"measurement": "mean optical densities", "setting": "NCI–H322 M; RXn-02 10 μM", "result": "1.209*"}, {"measurement": "mean optical densities", "setting": "NCI–H322 M; RXn-02 100 μM", "result": "1.020*"}, {"measurement": "IC50", "setting": "[2]", "result": "33.2 to 69.5", "unit": "µM"}]}]}
